# From ChEMBL document CHEMBL1255471, “Effects of inoculum, pH, and cations on the in vitro activity of fidaxomicin (OPT-80, PAR-101) against Clostridium difficile” (2010)
# Assays:
# Format in all cases: functional
# [1] = test system: Clostridioides difficile; test: Antibacterial activity against Clostridium difficile ATCC 9689 by CLSI agar dilution method using 10^5 to 10^8 CFU/ml inoculum
# In short: (§1)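 CLSI agar dilution in a glove box (10% H2, 5% CO2, 85% N2). A ~10^8 CFU/ml suspension was serially diluted 10-fold to 10^5–10^8 CFU/ml and 2 μl was spotted (10^2–10^5 CFU/spot). Runs were done at least in duplicate; the mode was reported, or the higher value when replicates split evenly.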
# [2] = test system: Clostridioides difficile; test: Antibacterial activity against Clostridium difficile ATCC 700057 by CLSI agar dilution method using 10^5 to 10^8 CFU/ml inoculum; in short: as §1
# [3] = test system: Clostridioides difficile; test: Antibacterial activity against Clostridium difficile ATCC 700057 in presence of 33 mg/L of calcium ion by CLSI agar dilution method
# [4] = test system: Clostridioides difficile; test: Antibacterial activity against Clostridium difficile ATCC 700057 in presence of 45 mg/L of calcium ion by CLSI agar dilution method
# [5] = test system: Clostridioides difficile; test: Antibacterial activity against Clostridium difficile ATCC 700057 in presence of 75 mg/L of calcium ion by CLSI agar dilution method
# [6] = test system: Clostridioides difficile; test: Antibacterial activity against Clostridium difficile ATCC 9689 in presence of 33 mg/L of calcium ion by CLSI agar dilution method
# [7] = test system: Clostridioides difficile; test: Antibacterial activity against Clostridium difficile ATCC 9689 in presence of 45 mg/L of calcium ion by CLSI agar dilution method
# [8] = test system: Clostridioides difficile; test: Antibacterial activity against Clostridium difficile ATCC 9689 in presence of 75 mg/L of calcium ion by CLSI agar dilution method
# [9] = test system: Clostridioides difficile; test: Antibacterial activity against Clostridium difficile ATCC 700057 in presence of 21 mg/L of magnesium ion by CLSI agar dilution method
# [10] = test system: Clostridioides difficile; test: Antibacterial activity against Clostridium difficile ATCC 700057 in presence of 30 mg/L of magnesium ion by CLSI agar dilution method
# [11] = test system: Clostridioides difficile; test: Antibacterial activity against Clostridium difficile ATCC 700057 in presence of 57 mg/L of magnesium ion by CLSI agar dilution method
# [12] = test system: Clostridioides difficile; test: Antibacterial activity against Clostridium difficile ATCC 9689 in presence of 21 mg/L of magnesium ion by CLSI agar dilution method
# [13] = test system: Clostridioides difficile; test: Antibacterial activity against Clostridium difficile ATCC 9689 in presence of 30 mg/L of magnesium ion by CLSI agar dilution method
# [14] = test system: Clostridioides difficile; test: Antibacterial activity against Clostridium difficile ATCC 9689 in presence of 57 mg/L of magnesium ion by CLSI agar dilution method
# [15] = test system: Clostridioides difficile; test: Ratio of MIC for Clostridium difficile ATCC 700057 at pH 6.2 to MIC for Clostridium difficile ATCC 700057 at pH 7.9 by CLSI agar dilution method
# In short: (§2)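 Agar dilution MICs were measured over anaerobic pH 6.2–8.0. Media were buffered with 100 mM NaH2PO4 (pH 7) or TAPS (pH 8) and set in ambient air above the target pH. After 3 h equilibration in the chamber (5% CO2), anaerobic pH was checked with a flat-bottomed probe. The pH 8.0 run was repeated, and ratios were taken between MICs at the two pH values.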
# [16] = test system: Clostridioides difficile; test: Ratio of MIC for Clostridium difficile ATCC 9689 at pH 6.2 to MIC for Clostridium difficile ATCC 9689 at pH 7.9 by CLSI agar dilution method; in short: as §2
# [17] = test system: Clostridioides difficile; test: Ratio of MIC for Clostridium difficile ATCC 700057 at pH 7 to MIC for Clostridium difficile ATCC 700057 at pH 7.9 by CLSI agar dilution method; in short: as §2
# [18] = test system: Clostridioides difficile; test: Ratio of MIC for Clostridium difficile ATCC 9689 at pH 7 to MIC for Clostridium difficile ATCC 9689 at pH 7.9 by CLSI agar dilution method; in short: as §2
# [19] = test system: Clostridioides difficile; test: Ratio of MIC for Clostridium difficile ATCC 700057 at pH 6 to MIC for Clostridium difficile ATCC 700057 at pH 7.5 by broth microdilution method
# In short: (§3)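 Broth microdilution in brucella broth buffered at 10 or 100 mM with NaH2PO4·H2O (pH 7.0), MOPS (pH 8.0) or TAPS (pH 9.0), pH set in ambient air. Final anaerobic pH ranges were 6–7.6 (10 mM) and 6–8.1 (100 mM). Plates were equilibrated anaerobically for at least 3 h before inoculation. Data were pooled from three experiments, and ratios were taken between MICs at the two pH values.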
# [20] = test system: Clostridioides difficile; test: Ratio of MIC for Clostridium difficile ATCC 700057 at pH 6 to MIC for Clostridium difficile ATCC 700057 at pH 8.1 by broth microdilution method; in short: as §3
# [21] = test system: Clostridioides difficile; test: Ratio of MIC for Clostridium difficile ATCC 9689 at pH 6 to MIC for Clostridium difficile ATCC 9689 at pH 7.5 by broth microdilution method; in short: as §3
# [22] = test system: Clostridioides difficile; test: Ratio of MIC for Clostridium difficile ATCC 9689 at pH 6 to MIC for Clostridium difficile ATCC 9689 at pH 8.1 by broth microdilution method; in short: as §3
SMILES,MIC [3],MIC [6],MIC [9],MIC [12],Ratio [19],Ratio [20],Ratio [21],Ratio [22],further results
CCc1c(Cl)c(O)c(Cl)c(O)c1C(=O)O[C@H]1[C@H](O)[C@H](OC)[C@H](OC/C2=C\C=C\C[C@H](O)/C(C)=C/[C@H](CC)[C@@H](O[C@@H]3OC(C)(C)[C@@H](OC(=O)C(C)C)[C@H](O)[C@@H]3O)/C(C)=C/C(C)=C/C[C@@H]([C@@H](C)O)OC2=O)O[C@@H]1C [FIDAXOMICIN],0.125 µg/mL,0.063 µg/mL,0.125 µg/mL,0.063 µg/mL,8,16,8,16,MIC [1]: 0.063 µg/mL; MIC [2]: 0.125 µg/mL; MIC [4]: 0.125 µg/mL; MIC [5]: 0.125 µg/mL; MIC [7]: 0.063 µg/mL; MIC [8]: 0.063 µg/mL; MIC [10]: 0.125 µg/mL; MIC [11]: 0.125 µg/mL; MIC [13]: 0.063 µg/mL; MIC [14]: 0.063 µg/mL; Ratio [15]: 8; Ratio [16]: 8; Ratio [17]: 8; Ratio [18]: 8
CN[C@H](CC(C)C)C(=O)N[C@H]1C(=O)N[C@@H](CC(N)=O)C(=O)N[C@H]2C(=O)N[C@H]3C(=O)N[C@H](C(=O)N[C@H](C(=O)O)c4cc(O)cc(O)c4-c4cc3ccc4O)[C@H](O)c3ccc(c(Cl)c3)Oc3cc2cc(c3O[C@@H]2O[C@H](CO)[C@@H](O)[C@H](O)[C@H]2O[C@H]2C[C@](C)(N)[C@H](O)[C@H](C)O2)Oc2ccc(cc2Cl)[C@H]1O [VANCOMYCIN],1 µg/mL,1 µg/mL,1 µg/mL,1 µg/mL,8,16,8,16,–
